ChEMBL document CHEMBL1143825, “Evolution of resistant M414T mutants among hepatitis C virus replicon cells treated with polymerase inhibitor A-782759” (Antimicrob Agents Chemother, 2007)
Active and inactive are the calls of the source. The calls are words filed in the database; no cut-off is given here.

Assays:
Hepatitis C virus [1] = assay: Inhibition of RNA copy numbers in HCV 1b-N replicon cells with NS5B M414T mutant at 10 times EC50 after 4 days; type: functional, Hepacivirus hominis, genotype 1b strain N; set-up: scale not given: the % may be the effect or the level left
In short: (§1)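 1b-N replicon cells treated with compound for 4 days, with a no-compound control. Total RNA was extracted and HCV RNA copy number quantified by TaqMan real-time RT-PCR, normalised per 1 pg total RNA.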

Hepatitis C virus [2] = assay: Inhibition of RNA copy numbers in HCV 1b-N replicon cells with NS5B M414T mutant at EC50 after 4 days; type: functional, Hepacivirus hominis, genotype 1b strain N; set-up: scale not given: the % may be the effect or the level left; in short: as §1
Hepatitis C virus [3] = assay: Inhibition of RNA copy numbers in HCV 1b-N replicon cells with NS5B M414T mutant at 100 times EC50 after 4 days; type: functional, Hepacivirus hominis, genotype 1b strain N; set-up: scale not given: the % may be the effect or the level left; in short: as §1
Hepatitis C virus [4] = assay: Antiviral activity against HCV 1b-N; type: functional, organism-based, Hepacivirus hominis; settings: genotype 1b strain N
In short: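 1b-N subgenomic replicon cells, grown in DMEM with 10% FBS, blasticidin and G418, seeded at 4,000 cells/well with eight serial compound dilutions. Replicon RNA copy number was quantified by TaqMan real-time RT-PCR, and EC50 was taken as the concentration giving 50% inhibition of copy number.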

Hepatitis C virus [5] = assay: Decrease in NS5B M414T mutant in HCV 1b-N replicon cells treated with 70 nM assessed as mutant level after drug withdrawal on day 4 and measured at day 18 and 28; type: functional, Hepacivirus hominis, genotype 1b strain N; set-up: scale not given: the % may be the effect or the level left
In short: (§2)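 Replicon cells, 2 × 10⁵ per 10-cm dish, received inhibitor for 4 days, then drug was removed and culture continued to day 28, splitting 1:10 at 90% confluence. Cells were trypsinised and PBS-washed before RNA extraction. %M414T was measured by RT, first-round PCR, then allele-specific SYBR green real-time PCR as 100 × M414T/(M414T + wild-type copies), mean of three experiments.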

Hepatitis C virus [6] = assay: Increase in NS5B M414T mutant levels in HCV 1b-N replicon cells at 70 nM after 4 days relative to baseline; type: functional, Hepacivirus hominis, genotype 1b strain N
In short: (§3)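 1b-N replicon cells, 2 × 10⁴ per well, were exposed to inhibitor for up to 4 days, PBS-washed, and total RNA extracted. RNA was reverse transcribed at 50°C for 50 min, then NS5B was amplified by first-round PCR for 25 cycles. Allele-specific SYBR green real-time PCR used M414-wild-type or T-specific antisense primers. %M414T = 100 × M414T/(M414T + wild-type copies), mean of three experiments.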

Hepatitis C virus [7] = assay: Decrease in NS5B M414T mutant in HCV 1b-N replicon cells treated with 700 nM assessed as mutant level after drug withdrawal on day 4 and measured upto day 28; type: functional, organism-based; settings: Hepacivirus hominis; genotype 1b strain N; in short: as §2
Hepatitis C virus [8] = assay: Decrease in NS5B M414T mutant in HCV 1b-N replicon cells treated with 700 nM assessed as mutant level after drug withdrawal on day 4 and measured at day 10; type: functional, Hepacivirus hominis, genotype 1b strain N; set-up: scale not given: the % may be the effect or the level left; in short: as §2
Hepatitis C virus [9] = assay: Increase in NS5B M414T mutant levels in HCV 1b-N replicon cells at 7000 nM after 2 days relative to baseline; type: functional, Hepacivirus hominis, genotype 1b strain N; in short: as §3
Hepatitis C virus [10] = assay: Increase in NS5B M414T mutant levels in HCV 1b-N replicon cells at 7000 nM after 4 days relative to baseline; type: functional, Hepacivirus hominis, genotype 1b strain N; in short: as §3
Hepatitis C virus [11] = assay: Increase in NS5B M414T mutant levels in HCV 1b-N replicon cells at 700 nM after 2 days relative to baseline; type: functional, Hepacivirus hominis, genotype 1b strain N; in short: as §3
Hepatitis C virus [12] = assay: Increase in NS5B M414T mutant levels in HCV 1b-N replicon cells at 7000 nM after 3 days relative to baseline; type: functional, Hepacivirus hominis, genotype 1b strain N; in short: as §3
Hepatitis C virus [13] = assay: Increase in NS5B M414T mutant levels in HCV 1b-N replicon cells at 700 nM after 4 days relative to baseline; type: functional, Hepacivirus hominis, genotype 1b strain N; in short: as §3
Hepatitis C virus [14] = assay: Decrease in NS5B M414T mutant in HCV 1b-N replicon cells treated with 7000 nM assessed as mutant level after drug withdrawal on day 4 and measured upto day 28; type: functional, organism-based; settings: Hepacivirus hominis; genotype 1b strain N; in short: as §2
Hepatitis C virus [15] = assay: Increase in NS5B M414T mutant levels in HCV 1b-N replicon cells at 700 nM after 3 days relative to baseline; type: functional, Hepacivirus hominis, genotype 1b strain N; in short: as §3
Hepatitis C virus [16] = assay: Increase in NS5B M414T mutant levels in HCV 1b-N replicon cells at 70 nM after 3 days relative to baseline; type: functional, Hepacivirus hominis, genotype 1b strain N; in short: as §3
Hepatitis C virus [17] = assay: Increase in NS5B M414T mutant levels in HCV 1b-N replicon cells at 70 nM after 2 days relative to baseline; type: functional, Hepacivirus hominis, genotype 1b strain N; in short: as §3
Hepatitis C virus [18] = assay: Decrease in NS5B M414T mutant in HCV 1b-N replicon cells treated with 70 nM assessed as mutant level after drug withdrawal on day 4 and measured at day 10; type: functional, Hepacivirus hominis, genotype 1b strain N; set-up: scale not given: the % may be the effect or the level left; in short: as §2

Structure (SMILES) | Activity (Hepatitis C virus [1]) [%] | Activity (Hepatitis C virus [2]) [%] | Activity (Hepatitis C virus [3]) [%] | EC50 (Hepatitis C virus [4]) [nM] | Activity (Hepatitis C virus [5]) [%] | Activity (Hepatitis C virus [6]) [%] | Activity (Hepatitis C virus [7]) | Activity (Hepatitis C virus [8]) [%] | Activity (Hepatitis C virus [9]) [%] | Activity (Hepatitis C virus [10]) [%] | Activity (Hepatitis C virus [11]) [%] | Activity (Hepatitis C virus [12]) [%] | Activity (Hepatitis C virus [13]) [%] | Activity (Hepatitis C virus [14]) | Activity (Hepatitis C virus [15]) [%] | Activity (Hepatitis C virus [16]) [%] | Activity (Hepatitis C virus [17]) [%] | Activity (Hepatitis C virus [18]) [%]
COc1ccc2c(O[C@@H]3C[C@H]4C(=O)N[C@]5(C(=O)O)C[C@H]5/C=C\CCCCC[C@H](NC(=O)OC5CCCC5)C(=O)N4C3)cc(-c3csc(NC(C)C)n3)nc2c1 [CILUPREVIR] | 99 | 37 | 99 | 4 | – | – | – | – | – | – | – | – | – | – | – | – | – | –
NC(=O)COc1ccc2c(c1)S(=O)(=O)N=C(c1c(O)c3ccccc3n(NC3CCC3)c1=O)N2 | 93 | 58 | 99 | 70 | 0.3 | 2.5 | inactive | 4 | 12.6 | 60 | 4 | 56 | 26 | inactive | 28 | 2.5 | 0.8 | 0.9
